Laboratory results as given in ChEMBL document CHEMBL3272319, “Alkyl streptozotocin analogues with improved biological activities” (J Med Chem, 1976).

Tests used:
[1] = Antitumor activity against mouse S180A allografted in ICR mouse assessed as tumor growth at 100 mg/kg, ip qd for 5 days measured on day 7 relative to control; format: functional; conditions: route intraperitoneal
Outline: (§1)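 Ascites Sarcoma 180 (1 × 10^7 cells) implanted into ICR mice, six animals per group. Five daily ip injections in saline (days 1–5). Sacrificed day 7. T/C % computed from total packed cell volume (ascites volume × PCV) vs controls. Grades: 100-66 = -, 65-41 = +, 40-11 = ++, 10-0 = +++.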

[2] = system: Mus musculus; assay: Toxicity in ICR mouse allografted with mouse S180A assessed as mortality at 100 mg/kg, ip qd for 5 days; format: organism-based; set-up: dose 100 mg/kg, route intraperitoneal; conditions: in vivo, 120 h
Outline: (§2)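 Ascites Sarcoma 180 (1 × 10^7 cells) implanted into ICR mice, six per group; compound in saline ip once daily days 1-5; sacrifice on day 7; total packed cell volume (ascites volume × PCV) compared with controls as T/C %; mortality recorded.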

[3] = system: L1210; assay: Antitumor activity against mouse L1210 cells allografted in BDF1 mouse assessed as increase in host lifespan at 50 mg/kg, ip qd for 5 days relative to control; format: functional; conditions: 120 h, route intraperitoneal
Outline: (§3)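 L1210 (1 × 10^5 cells) implanted into BDF1 mice, six per group; compound in saline ip once daily days 1-5; effect read as % increase in life span, ILS = [(treated life span/control life span) − 1] × 100.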

[4] = system: Mus musculus; assay: Toxicity in BDF1 mouse allografted with mouse L1210 cells assessed as mortality at 50 mg/kg, ip qd for 5 days; format: organism-based; set-up: dose 50 mg/kg, route intraperitoneal; conditions: in vivo, 120 h; outline: as §3
[5] = system: Bacillus subtilis; assay: Antibacterial activity against Bacillus subtilis ATCC 6633 assessed as growth inhibition after 18 hrs by broth dilution method; format: functional; conditions: ATCC 6633, 18 h
Outline: (§4)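 Twofold serial dilutions in heart infusion broth. Inoculum was a 24-h heart infusion broth culture diluted 100-fold in physiological saline. Tubes incubated 30 °C for 18 h; the table footnote gives 32 °C for 24 h. MIC in µg/ml is the lowest level giving complete growth inhibition.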

[6] = system: Escherichia coli; assay: Antibacterial activity against Escherichia coli NIHJ JC-2 assessed as growth inhibition after 18 hrs by broth dilution method; format: functional; conditions: NIHJ JC-2, 18 h; outline: as §4
[7] = system: Klebsiella pneumoniae; assay: Antibacterial activity against Klebsiella pneumoniae ATCC 10031 assessed as growth inhibition after 18 hrs by broth dilution method; format: functional; conditions: ATCC 10031, 18 h; outline: as §4
[8] = system: Proteus vulgaris; assay: Antibacterial activity against Proteus vulgaris AHU 1469 assessed as growth inhibition after 18 hrs by broth dilution method; format: functional; conditions: AHU 1469, 18 h; outline: as §4
[9] = system: Pseudomonas fluorescens; assay: Antibacterial activity against Pseudomonas fluorescens NIHJ B-254 assessed as growth inhibition after 18 hrs by broth dilution method; format: functional; conditions: NIHJ B-254, 18 h; outline: as §4
[10] = system: Salmonella typhi; assay: Antibacterial activity against Salmonella typhi IFM 3020 assessed as growth inhibition after 18 hrs by broth dilution method; format: functional, Salmonella enterica subsp. enterica serovar Typhi; conditions: Salmonella enterica, IFM 3020, 18 h
Outline: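 Twofold serial dilutions in heart infusion broth; inoculum from 24 h heart infusion broth culture diluted 100-fold in physiological saline; tubes incubated 30 °C for 18 h; MIC (µg/ml) = lowest level giving complete growth inhibition.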

[11] = system: Micrococcus luteus; assay: Antibacterial activity against Sarcina lutea ATCC 9341 assessed as growth inhibition after 18 hrs by broth dilution method; format: functional; conditions: ATCC 9341, 18 h; outline: as §4
[12] = system: Shigella sonnei; assay: Antibacterial activity against Shigella sonnei assessed as growth inhibition after 18 hrs by broth dilution method; format: functional; outline: as §4
[13] = system: Staphylococcus aureus; assay: Antibacterial activity against Staphylococcus aureus FDA 209P JC-1 assessed as growth inhibition after 18 hrs by broth dilution method; format: functional; conditions: FDA 209P JC-1, 18 h; outline: as §4
[14] = system: Enterococcus faecalis; assay: Antibacterial activity against Streptococcus faecalis ATCC 10541 assessed as growth inhibition after 18 hrs by broth dilution method; format: functional; conditions: ATCC 10541, 18 h; outline: as §4
[15] = (§5) Acute toxicity in ip dosed JCL-ICR mouse assessed as animal death; format: organism-based; conditions: JCL-ICR, in vivo
Outline: (§6)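 Groups of ten female JCL-ICR mice given single ip dose in physiological saline; deaths followed over 7 days; LD50 (and LD10) derived by Litchfield–Wilcoxon method.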

[16] = system: Mus musculus; assay: as §5; format: organism-based; conditions: in vivo; outline: as §6
[17] = system: Mus musculus; assay: Ratio of compound LD10 to streptozotocin LD10 for JCL-ICR mouse; format: ADME, organism-based; conditions: in vivo
[18] = Ratio of compound LD50 to streptozotocin LD50 for JCL-ICR mouse; format: ADME, organism-based; conditions: in vivo
[19] = system: Rattus norvegicus; assay: Diabetogenic activity in iv dosed Wistar rat assessed as increase in blood sugar level administered as single dose by glucose oxidase method; format: ADME, organism-based; conditions: in vivo
Outline: (§7)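 Male Wistar rats, about 200 g, five per group, fasted 16 h. Single iv dose into the femoral vein in physiological saline, equimolar across compounds. Caudal-vein blood sampled at set times over 24 h. Sugar measured by glucose oxidase.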

[20] = Antitumor activity against mouse S180A allografted in ICR mouse assessed as tumor growth at 50 mg/kg, ip qd for 5 days measured on day 7 relative to control; format: functional; conditions: route intraperitoneal; outline: as §1
[21] = system: Mus musculus; assay: Toxicity in ICR mouse allografted with mouse S180A assessed as mortality at 50 mg/kg, ip qd for 5 days; format: organism-based; set-up: dose 50 mg/kg, route intraperitoneal; conditions: in vivo, 120 h; outline: as §2
[22] = system: Rattus norvegicus; assay: Diabetogenic activity in Wistar rat assessed as increase in blood sugar level at 74.7 mg/kg, iv administered as single dose by glucose oxidase method; format: ADME, organism-based; set-up: dose 74.7 mg/kg, route intravenous; conditions: in vivo; outline: as §7
[23] = Antitumor activity against mouse S180A allografted in ICR mouse assessed as tumor growth at 25 mg/kg, ip qd for 5 days measured on day 7 relative to control; format: functional; conditions: route intraperitoneal; outline: as §1
[24] = system: Mus musculus; assay: Toxicity in ICR mouse allografted with mouse S180A assessed as mortality at 25 mg/kg, ip qd for 5 days; format: organism-based; set-up: dose 25 mg/kg, route intraperitoneal; conditions: in vivo, 120 h; outline: as §2
[25] = system: Ehrlich; assay: Antitumor activity against mouse EAC allografted in ICR mouse assessed as tumor growth at 150 mg/kg, ip qd for 5 days measured on day 7 relative to control; format: functional; conditions: route intraperitoneal
Outline: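 Ehrlich ascites carcinoma (1 × 10^7 cells) implanted into ICR mice, six per group. Drug in saline ip, qd days 1–5. Mice killed day 7. Total packed cell volume = ascites volume × % packed cell volume; T/C % = TPCV treated/control × 100. Activity graded from T/C.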

[26] = system: Mus musculus; assay: Toxicity in ICR mouse allografted with mouse EAC assessed as mortality at 150 mg/kg, ip qd for 5 days; format: organism-based; set-up: dose 150 mg/kg, route intraperitoneal; conditions: in vivo, 120 h
Outline: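 Ehrlich ascites carcinoma (1 × 10^7 cells) implanted into ICR mice, six per group; compound ip daily for 5 days; mice sacrificed day 7; tumour burden as total packed cell volume (ascites volume × PCV), T/C % vs controls; mortality recorded.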

[27] = system: Rattus norvegicus; assay: Diabetogenic activity in Wistar rat assessed as increase in blood sugar level at 68 mg/kg, iv administered as single dose by glucose oxidase method; format: ADME, organism-based; set-up: dose 68 mg/kg, route intravenous; conditions: in vivo; outline: as §7
[28] = system: Rattus norvegicus; assay: Diabetogenic activity in Wistar rat assessed as increase in blood sugar level at 30 to 120 mg/kg, ip qd for 1 month measured 24 hrs last drug dosage by glucose oxidase method; format: ADME, organism-based; set-up: dose 30-120 mg/kg, route intraperitoneal; conditions: in vivo
Outline: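 Male Wistar rats, about 150 g, five per group. Drug in physiological saline given ip qd on days 1–30. Blood drawn 24 h after the last dose. Sugar measured by glucose oxidase.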

[29] = Acute toxicity in iv dosed mouse; format: organism-based; conditions: in vivo
[30] = Acute toxicity in iv dosed dog; format: organism-based, Canis lupus familiaris; conditions: in vivo
[31] = Therapeutic index, ratio of LD10 for JCL-ICR mouse to ED90 for mouse S180A cells allografted in ICR mouse; conditions: read-out: TI
[32] = system: Mus musculus; assay: Toxicity in ip dosed BDF1 mouse allografted with mouse L1210 cells assessed as optimal dose required for mortality administered qd for 5 days; format: organism-based; conditions: in vivo, 120 h
[33] = Antitumor activity against mouse S180A cells allografted in ip dosed ICR mouse administered qd for 5 days; format: functional; conditions: 120 h; outline: as §1
[34] = system: L1210; assay: Antitumor activity against mouse L1210 cells allografted in ip dosed BDF1 mouse assessed as 30% increase in host lifespan administered for qd for 5 days; format: functional

Row | Compound | ILS at 50 mg/kg [3] [%] | Activity [4] | MIC [5] [µg/mL] | MIC [6] [µg/mL] | MIC [7] [µg/mL] | MIC [8] [µg/mL] | MIC [9] [µg/mL] | MIC [10] [µg/mL] | MIC [11] [µg/mL] | MIC [12] [µg/mL] | MIC [13] [µg/mL] | MIC [14] [µg/mL] | LD50 [15] [mg/kg] | LD10 [16] [mg/kg] | Ratio [17] | selectivity ratio [18] | also measured
1 | CCN(N=O)C(=O)N[C@H]1[C@H](OC)O[C@H](CO)[C@@H](O)[C@@H]1O | 14 | Non-toxic | > 1000 | > 1000 | > 1000 | > 1000 | > 1000 | > 1000 | > 1000 | > 1000 | > 1000 | > 1000 | 1700 | 1380 | 2 | 2 | T/C [1]: 65%; Activity [2]: Non-toxic; Activity [19]: Non-toxic
2 | CCCO[C@@H]1O[C@H](CO)[C@@H](O)[C@H](O)[C@H]1NC(=O)N(C)N=O | 30 | Non-toxic | > 1000 | > 1000 | > 1000 | > 1000 | > 1000 | > 1000 | > 1000 | > 1000 | > 1000 | > 1000 | 2150 | 1240 | 2 | 2 | T/C [20]: 32%; Activity [21]: Non-toxic; Activity [22]: Non-toxic
3 | CO[C@@H]1O[C@H](CO)[C@@H](O)[C@H](O)[C@H]1NC(=O)N(C)N=O | 40 | Non-toxic | > 1000 | > 1000 | > 1000 | > 1000 | > 1000 | > 1000 | > 1000 | > 1000 | > 1000 | > 1000 | 1700 | 800 | 2 | 2 | T/C [23]: 22%; Activity [24]: Non-toxic; T/C [25]: 1%; Activity [26]: Non-toxic; Activity [27]: Non-toxic; Activity [28]: Non-toxic; LD50 [29]: 1620 mg/kg; LD50 [30]: 400 mg/kg; selectivity ratio [31]: 16; Activity [32]: 400 mg/kg/day; ED90 [33]: 50 mg/kg/day; Activity [34]: 33 mg/kg/day
